# Source: ChEMBL document CHEMBL1765085, “Cytotoxic and apoptosis-inducing activities of triterpene acids from Poria cocos” (J Nat Prod, 2011)
# Activity calls are given as the source filed them. The calls are words filed in the database; no cut-off is given here.
# Columns and labels:
# [1] = test system: HL-60; experiment: Induction of apoptosis in human HL60 cells assessed as accumulation at Go/G1 phase at 30 uM after 48 hrs by flow cytometry (reference value: 51.4%); assay type: functional
# Outline: (§1)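 Cells seeded at 1 × 10^5 per sample for HL60 and 1.5 × 10^5 for A549, then exposed to 30 μM for 0, 24 or 48 h. After a PBS wash, DNA was stained with Nim-DAPI for 10 min at room temperature. Phase distribution was read by flow cytometry, with the sub-G1 (fragmented DNA) fraction taken as the apoptosis index. Values are means of three experiments.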
# [2] = test system: A549; experiment: Cell cycle arrest in human A549 cells assessed as accumulation at G2/M phase at 30 uM after 48 hrs by flow cytometry (reference value: 4.9%); assay type: functional; outline: as §1
# [3] = test system: A549; experiment: Cell cycle arrest in human A549 cells assessed as accumulation at sub-G1 phase at 30 uM after 48 hrs by flow cytometry (reference value: 3.1%); assay type: functional; outline: as §1
# [4] = test system: A549; experiment: Induction of mitochondrial signal transduction pathway-mediated apoptosis in human A549 cells assessed as increase in cleaved caspase-3 level at 30 uM after 24 to 48 hrs by Western blot analysis
# [5] = test system: A549; experiment: Induction of apoptosis in human A549 cells assessed as viable cells at 30 uM after 24 hrs by AnnexinV/propidium iodide staining (Rvb =91.2%); assay type: functional; settings: A549, 24 h, read-out: Activity
# [6] = test system: A549; experiment: Induction of apoptosis in human A549 cells assessed as late apoptotic cells at 30 uM after 24 hrs by AnnexinV/propidium iodide staining (Rvb =1.1%); assay type: functional
# [7] = test system: HL-60; experiment: Cell cycle arrest in human HL60 cells assessed as accumulation at G2/M phase at 30 uM after 48 hrs by flow cytometry (reference value: 6.0%); assay type: functional; outline: as §1
# [8] = test system: A549; experiment: Cell cycle arrest in human A549 cells assessed as accumulation at sub-G1 phase at 30 uM after 24 hrs by flow cytometry (reference value: 3.1%); assay type: functional; outline: as §1
# [9] = test system: HL-60; experiment: Induction of apoptosis in human HL60 cells assessed as viable cells at 30 uM after 48 hrs by AnnexinV/propidium iodide staining (Rvb =85.6%); assay type: functional; settings: HL-60, 48 h, read-out: Activity
# [10] = test system: A549; experiment: Induction of apoptosis in human A549 cells assessed as necrotic cells at 30 uM after 24 hrs by AnnexinV/propidium iodide staining (Rvb =3.4%); assay type: functional
# [11] = test system: PANC-1; experiment: Cytotoxicity in human PANC1 cells assessed as cell viability after 48 hrs by MTT assay; assay type: functional, cell-based; settings: PANC-1, 48 h
# Outline: (§2)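 Growth conditions: RPMI 1640 for HL60, CRL1579, NIH:OVCAR-3, SK-BR-3, DU145 and PANC-1; D-MEM for A549; MEM for WI-38; all with 10% FBS and antibiotics, 37 °C, 5% CO2. Seeded at 3 × 10^3 cells/well (OVCAR-3 1 × 10^4), then treated 48 h with 10^-4 to 10^-6 M. MTT for 3 h, formazan dissolved in 0.04 M HCl/2-propanol, A570/630. IC50 (50% growth inhibition) from triplicates.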
# [12] = test system: A549; experiment: Induction of mitochondrial signal transduction pathway-mediated apoptosis in human A549 cells assessed as increase in cleaved caspase-8 level at 30 uM after 24 to 48 hrs by Western blot analysis
# [13] = test system: SK-BR-3; experiment: Cytotoxicity in human SK-BR-3 cells assessed as cell viability after 48 hrs by MTT assay; assay type: functional, cell-based; settings: SK-BR-3, 48 h; outline: as §2
# [14] = test system: A549; experiment: Cell cycle arrest in human A549 cells assessed as accumulation at S phase at 30 uM after 48 hrs by flow cytometry (reference value: 27.7%); assay type: functional; outline: as §1
# [15] = test system: A549; experiment: Cell cycle arrest in human A549 cells assessed as accumulation at Go/G1 phase at 30 uM after 24 hrs by flow cytometry (reference value: 64.3%); assay type: functional; outline: as §1
# [16] = test system: HL-60; experiment: Induction of apoptosis in human HL60 cells assessed as necrotic cells at 30 uM after 24 hrs by AnnexinV/propidium iodide staining (Rvb =2.3%); assay type: functional
# [17] = test system: A549; experiment: Cell cycle arrest in human A549 cells assessed as accumulation at Go/G1 phase at 30 uM after 48 hrs by flow cytometry (reference value: 64.3%); assay type: functional; outline: as §1
# [18] = test system: HL-60; experiment: Cell cycle arrest in human HL60 cells assessed as accumulation at S phase at 30 uM after 24 hrs by flow cytometry (reference value: 42.6%); assay type: functional; outline: as §1
# [19] = test system: HL-60; experiment: Induction of mitochondrial signal transduction pathway-mediated apoptosis in human HL60 cells assessed as increase in Bax level at 30 uM after 8 to 24 hrs by Western blot analysis; settings: TDE = time-dependent effect
# [20] = test system: HL-60; experiment: Cell cycle arrest in human HL60 cells assessed as accumulation at Go/G1 phase at 30 uM after 24 hrs by flow cytometry (reference value: 51.4%); assay type: functional; outline: as §1
# [21] = test system: A549; experiment: Induction of apoptosis in human A549 cells assessed as late apoptotic cells at 30 uM after 48 hrs by AnnexinV/propidium iodide staining (Rvb =1.1%); assay type: functional
# [22] = test system: HL-60; experiment: Induction of apoptosis in human HL60 cells assessed as necrotic cells at 30 uM after 48 hrs by AnnexinV/propidium iodide staining (Rvb =2.3%); assay type: functional
# [23] = test system: A549; experiment: Cell cycle arrest in human A549 cells assessed as accumulation at G2/M phase at 30 uM after 24 hrs by flow cytometry (reference value: 4.9%); assay type: functional; outline: as §1
smiles,measurement,setting,value
C=C(CC[C@@H](CO)[C@H]1[C@H](O)C[C@@]2(C)C3=CC[C@@H](C(=C)C)[C@](C)(CCCO)C3=CC[C@]12C)C(C)C [PORICOTRIOL A],Activity,[1],58.6%
same,Activity,[2],3.6%
same,Activity,[3],17.4%
same,Activity,[4],inactive
same,viability at 30 µM,[5],89.2%
same,Activity,[6],2.9%
same,Activity,[7],10.9%
same,Activity,[8],7.5%
same,viability at 30 µM,[9],14.7%
same,Activity,[10],4.3%
same,IC50,[11],26.3 µM
same,Activity,[12],inactive
same,IC50,[13],1.2 µM
same,Activity,[14],6%
same,Activity,[15],77.2%
same,Activity,[16],3.2%
same,Activity,[17],73%
same,Activity,[18],28.9%
same,Activity,[19],tde
same,Activity,[20],62.3%
same,Activity,[21],20.2%
same,Activity,[22],2.5%
same,Activity,[23],7.5%
